Source: ChEMBL document CHEMBL4346690, “Structure-activity relationship studies of (E)-3,4-dihydroxystyryl alkyl sulfones as novel neuroprotective agents based on improved antioxidant, anti-inflammatory activities and BBB permeability” (Eur J Med Chem, 2019)
The source made the active and inactive calls. The calls are words filed in the database; no cut-off is given here.

Key:
PC-12 [1] = assay: Neuroprotection against H2O2-induced cell death in rat PC12 cells assessed as increase in cell viability at 2.5 to 5 uM preincubated for 3 hrs followed by H2O2 addition and measured after 3 hrs by MTS assay; type: functional, cell-based
Method in brief: (§1)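 PC12 cells plated at 2 × 10^5 cells mL−1 for 1 day, pretreated 3 h with compounds, then H2O2 (final 400 µM) for 3 h. Viability by MTS at 490 nm relative to untreated cells (100%); single-concentration tests at 2.5, 5, 10 µM and IC50 values; mean ± SD, n = 3.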

[2] = Anti-neuroinflammatory activity in […] BV2 cells assessed as reduction in LPS-induced NO production preincubated for 3 hrs followed by LPS stimulation for 24 hrs by Griess assay; type: functional, cell-based; details: BV-2
Method in brief: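 BV2 microglia seeded 3 × 10^5 cells mL−1 for 1 day; compounds in medium added for 3 h, then LPS (final 100 ng mL−1) for a further 24 h. Supernatant mixed with Griess reagent, absorbance at 540 nm. Inhibition % from NO release of LPS-only, unstimulated and compound+LPS wells; IC50 reported; mean ± SD, n = 3.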

PC-12 [3] = assay: Neuroprotection activity in rat PC12 cells assessed as reduction in 6-OHDA-induced cell damages at 2.5 uM preincubated for 3 hrs followed by H2O2 addition and measured after 24 hrs by MTT assay relative to control; type: functional, cell-based; details: in the assay text read “6-OHDA addition” for “H2O2 addition”
Method in brief: (§2)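 PC12 cells plated at 2 × 10^5 cells mL−1 for 1 day, pretreated 3 h with compounds at 2.5, 5 or 10 µM, then 6-OHDA (final 250 µM) added for 24 h. Viability by MTT, absorbance 570 nm; untreated cells = 100%; mean ± SD, n = 3.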

[4] = Cytotoxicity against rat PC12 cells assessed as cell viability at 100 uM after 24 hrs by MTT assay; type: cell-based, PC-12; details: read-out: Activity
Method in brief: (§3)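 Cells kept in high-glucose DMEM with 10% FBS and 1% PS at 37 °C, 5% CO2. Plated 1 day, then compounds for 24 h; viability by MTT at 100 µM as ODtreated/ODcontrol × 100%, untreated = 100%. Mean ± SD, n = 3.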

PC-12 [5] = assay: Neuroprotection against H2O2-induced cell death in rat PC12 cells assessed as decrease in early apoptotic cells at 10 uM preincubated for 3 hrs followed by H2O2 addition and measured 3 hrs by Annexin V-FITC/propidium iodide staining based fluorescence microscopic method; type: functional
Method in brief: (§4)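 PC12 cells (1.5 × 10^5 cells mL−1, 35 mm dishes) plated 1 day, pretreated 3 h at 2.5 or 10 µM, then exposed to H2O2 (final 400 µM) for 3 h. Washed with ice-cold PBS, stained with Annexin V-FITC and PI in binding buffer for 5 min at 25 °C in the dark, and counted by fluorescence microscopy as early (AV+) or late (AV+PI+) apoptotic cells.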

[6] = Potency index, ratio of IC50 for CAPE to IC50 for test compound for anti-neuroinflammatory activity in […] BV2 cells; type: functional
PC-12 [7] = assay: Neuroprotection activity in rat PC12 cells assessed as reduction in H2O2-induced cell death preincubated for 3 hrs followed by H2O2 addition and measured after 3 hrs by MTS assay; type: functional, cell-based; method in brief: as §1
PC-12 [8] = assay: Neuroprotection against H2O2-induced cell death in rat PC12 cells assessed as decrease in late apoptotic cells at 10 uM preincubated for 3 hrs followed by H2O2 addition and measured 3 hrs by Annexin V-FITC/propidium iodide staining based fluorescence microscopic method; type: functional; method in brief: as §4
[9] = Potency index, ratio of IC50 for (E)-4-(2-((3-phenylpropyl)sulfonyl)vinyl)benzene-1,2-diol to IC50 for test compound for anti-neuroinflammatory activity in […] BV2 cells; type: functional
PC-12 [10] = assay: Neuroprotection activity in rat PC12 cells assessed as reduction in 6-OHDA-induced cell damages at 10 uM preincubated for 3 hrs followed by H2O2 addition and measured after 24 hrs by MTT assay relative to control; type: functional, cell-based; details: in the assay text read “6-OHDA addition” for “H2O2 addition”; method in brief: as §2
[11] = Antioxidant activity assessed as DPPH radical scavenging activity after 1 hr by […]; type: functional
Method in brief: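 DPPH (0.2 mM) in ethanol mixed with sample, kept 1 h at room temperature, absorbance read at 517 nm. Scavenging % = [1−(Ac−Ab)/A0]×100, where Ab is the sample in ethanol without DPPH and A0 is the ethanol+DPPH control. EC50 reported; vitamin C used as reference antioxidant; mean ± SD, n = 3.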

PC-12 [12] = assay: Neuroprotection against H2O2-induced cell death in rat PC12 cells assessed as increase in cell viability at 5 uM preincubated for 3 hrs followed by H2O2 addition and measured after 3 hrs by MTS assay relative to CAPE; type: functional
Method in brief: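 PC12 cells plated at 2 × 10^5 cells/mL for 1 day, pretreated with compound (2.5, 5, 10 µM) for 3 h, then H2O2 added (final 400 µM) for 3 h. Viability read by MTS at 490 nm, untreated cells = 100%. Mean ± SD, n = 3.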

[13] = Cytotoxicity against […] BV2 cells assessed as cell viability at 100 uM after 24 hrs by MTT assay; type: cell-based; details: read-out: Activity; method in brief: as §3
PC-12 [14] = assay: Neuroprotection against H2O2-induced cell death in rat PC12 cells assessed as decrease in apoptotic cells at 2.5 uM preincubated for 3 hrs followed by H2O2 addition and measured 3 hrs by Annexin V-FITC/propidium iodide staining based fluorescence microscopic method; type: functional; method in brief: as §4
[15] = Cytotoxicity against […] BV2 cells assessed as cell viability at 0.625 to 40 uM after 24 hrs by MTS assay; type: cell-based; details: read-out: Activity
Method in brief: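 Viability of BV2 cells read by MTS under the NO-assay conditions: 3 h compound (0.625–40 µM) pretreatment followed by LPS 100 ng mL−1 for 24 h.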

[16] = Inhibition of soybean 15-LOX using arachidonic acid or linoleic acid as substrate incubated for 10 mins by colorimetric lipoxygenase inhibitor screening assay kit method; set-up: species or system Glycine max
Method in brief: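 Soybean 15-LOX in a colorimetric kit: enzyme plus compound (1.25–100 µM, in assay buffer), reaction started with arachidonic or linoleic acid substrate, shaken at least 10 min. Chromogen added to stop and develop, absorbance at 490–500 nm; IC50 determined, mean ± SD, n = 3.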

Row | IC50 [16] [µM] | SMILES | Activity (PC-12 [1]) | IC50 [2] [µM] | Activity (PC-12 [3]) | viability at 24 h, 100 µM [4] [%] | Activity (PC-12 [5]) | Ratio IC50 [6] | IC50 (PC-12 [7]) [µM] | Activity (PC-12 [8]) | Ratio IC50 [9] | Activity (PC-12 [10]) | EC50 [11] [µM] | Activity (PC-12 [12]) [%] | viability at 24 h, 100 µM [13] [%] | Activity (PC-12 [14]) | viability at 24 h, up to 40 µM [15] [%]
1 | 2.1 | CC(Cc1ccc(O)c(O)c1)C(C)Cc1ccc(O)c(O)c1 (stereo not drawn) [NORDIHYDROGUAIARETIC ACID] | – | – | – | – | – | – | – | – | – | – | – | – | – | – | –
2 | 140 | O=S(=O)(/C=C/c1ccc(O)c(O)c1)CCCc1ccccc1 | – | 13.4 | – | 86.1 | Active | – | 1.86 | Active | – | Active | 11.5 | – | 72 | Active | > 90

Row | SMILES | IC50 [16] [µM] | Activity (PC-12 [1]) | IC50 [2] [µM] | Activity (PC-12 [3]) | viability at 24 h, 100 µM [4] [%] | Activity (PC-12 [5]) | Ratio IC50 [6] | IC50 (PC-12 [7]) [µM] | Activity (PC-12 [8]) | Ratio IC50 [9] | Activity (PC-12 [10]) | EC50 [11] [µM] | Activity (PC-12 [12]) [%] | viability at 24 h, 100 µM [13] [%] | Activity (PC-12 [14]) | viability at 24 h, up to 40 µM [15] [%]
3 | O=S(=O)(/C=C/c1ccc(O)c(O)c1)CCCC1CCCC1 | 103 | Active | 1.6 | Active | 70.5 | Active | 4 | 1.28 | Active | 8 | Active | 6.3 | 30 | 72.4 | Active | > 90
